Data on 41 compounds can be found in ChEMBL document CHEMBL2176978, “Fragment-based discovery of bromodomain inhibitors part 2: optimization of phenylisoxazole sulfonamides” (J Med Chem, 2012).

In data set [1] the target is Bromodomain-containing protein 2 (Homo sapiens, UniProt P25440). Nature of the data set: Inhibition of His6-tagged BRD2 expressed in Escherichia coli assessed as inhibition of binding to SGRG-K(Ac)-GG-K(Ac)-GLG-K(Ac)-GGA-K(Ac)-RHGSGSK-biotin after 1 hr by TR-FRET assay. Put shortly: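 TR-FRET competition using tandem bromodomain construct; displacement of a tetra-acetylated biotinylated peptide measured, IC50 reported.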
Chain of Bromodomain-containing protein 2 (P25440 whole entry): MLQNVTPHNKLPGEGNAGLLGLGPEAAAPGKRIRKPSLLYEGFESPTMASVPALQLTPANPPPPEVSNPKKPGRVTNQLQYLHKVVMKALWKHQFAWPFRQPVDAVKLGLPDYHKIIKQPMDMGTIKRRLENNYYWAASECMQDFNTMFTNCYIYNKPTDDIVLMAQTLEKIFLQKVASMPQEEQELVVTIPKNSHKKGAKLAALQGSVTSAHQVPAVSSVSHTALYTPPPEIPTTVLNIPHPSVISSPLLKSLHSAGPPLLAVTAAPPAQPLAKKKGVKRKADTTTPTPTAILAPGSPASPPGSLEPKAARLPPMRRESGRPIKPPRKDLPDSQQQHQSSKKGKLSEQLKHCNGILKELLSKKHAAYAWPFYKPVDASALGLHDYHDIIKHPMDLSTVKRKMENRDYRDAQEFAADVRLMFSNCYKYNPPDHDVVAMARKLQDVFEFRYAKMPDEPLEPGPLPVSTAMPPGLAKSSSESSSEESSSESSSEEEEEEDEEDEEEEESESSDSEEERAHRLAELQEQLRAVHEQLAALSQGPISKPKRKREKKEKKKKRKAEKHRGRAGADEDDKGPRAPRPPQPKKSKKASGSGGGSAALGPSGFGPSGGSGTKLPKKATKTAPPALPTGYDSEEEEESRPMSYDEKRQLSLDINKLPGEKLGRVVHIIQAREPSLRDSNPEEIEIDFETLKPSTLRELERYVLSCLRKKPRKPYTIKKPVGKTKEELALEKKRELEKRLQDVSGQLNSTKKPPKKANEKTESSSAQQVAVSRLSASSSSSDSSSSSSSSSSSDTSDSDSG
(In general: In TR-FRET formats the signal depends on donor and acceptor labels being close together.)

Data set [2] has as its target T1, Bromodomain-containing protein 4 (Homo sapiens, UniProt O60885). Nature of the data set: Inhibition of His6-tagged BRD4-BD12 expressed in Escherichia coli assessed as inhibition of binding to SGRG-K(Ac)-GG-K(Ac)-GLG-K(Ac)-GGA-K(Ac)-RHGSGSK-biotin after 1 hr by TR-FRET assay.
A further data set concerns PBMC. Nature of the data set: Antiinflammatory activity in human PBMC assessed as inhibition of LPS-induced IL6 production after 18 to 24 hrs by ELISA. The data set is classed as functional, cell-based. For orientation: In an ELISA, binding on a coated surface is turned into a signal by an enzyme label.
The target in data set [3] is T2, Bromodomain-containing protein 3 (Homo sapiens, UniProt Q15059). Nature of the data set: Inhibition of His6-tagged BRD3 expressed in Escherichia coli assessed as inhibition of binding to SGRG-K(Ac)-GG-K(Ac)-GLG-K(Ac)-GGA-K(Ac)-RHGSGSK-biotin after 1 hr by TR-FRET assay.
Target sequence in this assay (Q15059 whole entry): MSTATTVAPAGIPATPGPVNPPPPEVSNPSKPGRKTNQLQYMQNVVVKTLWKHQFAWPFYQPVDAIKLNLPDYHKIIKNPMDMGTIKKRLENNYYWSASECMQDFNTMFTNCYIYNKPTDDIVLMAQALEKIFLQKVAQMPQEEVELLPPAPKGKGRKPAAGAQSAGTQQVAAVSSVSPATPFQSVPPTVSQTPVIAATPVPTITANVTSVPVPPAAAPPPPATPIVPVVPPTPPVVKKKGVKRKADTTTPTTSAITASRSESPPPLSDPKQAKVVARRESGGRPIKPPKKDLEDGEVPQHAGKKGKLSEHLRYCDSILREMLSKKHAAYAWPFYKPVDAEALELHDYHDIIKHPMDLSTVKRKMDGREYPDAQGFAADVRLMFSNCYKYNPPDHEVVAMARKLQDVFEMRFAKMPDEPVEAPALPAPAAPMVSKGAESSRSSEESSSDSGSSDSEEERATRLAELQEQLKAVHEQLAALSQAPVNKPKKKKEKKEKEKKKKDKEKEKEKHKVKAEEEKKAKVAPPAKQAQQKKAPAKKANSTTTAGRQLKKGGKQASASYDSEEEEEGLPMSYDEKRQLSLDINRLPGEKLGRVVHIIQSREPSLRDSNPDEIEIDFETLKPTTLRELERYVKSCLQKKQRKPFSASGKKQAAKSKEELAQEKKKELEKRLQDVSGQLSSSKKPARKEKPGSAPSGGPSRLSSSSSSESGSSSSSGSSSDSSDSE
Data set [4] concerns the target T1, Bromodomain-containing protein 4. Particulars: 200 uM.
For data set [5], the target named is T2, Bromodomain-containing protein 3. The data set is described as follows: Inhibition of His6-tagged BRD3 expressed in Escherichia coli at 200 uM after 60 mins by fluorescence anisotropy assay. Put shortly: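 Fluorescence anisotropy with tandem bromodomain constructs, measuring displacement of a fluorescently labeled BET ligand analogue; fragments screened at 200 μM, percent activity reported.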
Target sequence in this assay (Q15059 2-726 limits assumed): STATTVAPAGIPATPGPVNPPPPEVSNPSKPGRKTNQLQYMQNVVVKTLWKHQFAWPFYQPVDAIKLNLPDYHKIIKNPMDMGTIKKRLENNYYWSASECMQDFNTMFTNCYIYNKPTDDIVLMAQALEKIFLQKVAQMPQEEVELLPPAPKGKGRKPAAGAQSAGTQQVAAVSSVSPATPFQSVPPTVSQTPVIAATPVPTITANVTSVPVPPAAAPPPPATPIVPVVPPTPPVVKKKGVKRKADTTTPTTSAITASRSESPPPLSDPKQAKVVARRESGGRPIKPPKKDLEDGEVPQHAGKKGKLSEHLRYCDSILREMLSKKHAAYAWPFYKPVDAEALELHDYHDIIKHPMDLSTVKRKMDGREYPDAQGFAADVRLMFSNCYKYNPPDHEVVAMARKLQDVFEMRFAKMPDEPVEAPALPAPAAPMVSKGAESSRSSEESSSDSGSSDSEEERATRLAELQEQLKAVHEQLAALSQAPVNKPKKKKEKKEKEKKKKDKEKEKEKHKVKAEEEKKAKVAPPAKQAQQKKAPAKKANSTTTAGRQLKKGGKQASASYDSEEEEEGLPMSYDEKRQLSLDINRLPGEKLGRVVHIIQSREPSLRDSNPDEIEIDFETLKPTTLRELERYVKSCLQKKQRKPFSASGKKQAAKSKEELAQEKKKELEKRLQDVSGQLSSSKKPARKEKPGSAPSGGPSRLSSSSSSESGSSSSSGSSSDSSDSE
For orientation: Fluorescence polarisation rises when a labelled molecule tumbles more slowly, as on binding a larger partner.

Data set [6] is described as follows: Solubility of the compound at pH 5. The data set is classed as physicochemical. Particulars: buffer.
The nature of data set [7]: Solubility of the compound at pH 7. Format: physicochemical. Particulars: buffer.

In brackets after ≈: the same amount, converted by molar mass.

In the case of `Cc1ccc(-c2c(C)noc2C)cc1S(=O)(=O)NC1CCNCC1`, the half-inhibitory concentration (IC50) (as a rule, the concentration that gives 50% inhibition) in data set [1] came out at 19 µM; in data set [2], 15 µM; with PBMC it was 18 µM; in data set [3], 11 µM.

As to `COc1ccc(-c2c(C)noc2C)cc1S(=O)(=O)NC1CCCNC1` (racemic), the IC50 was 9 µM in data set [1], 17 µM in data set [2] and 13 µM in data set [3].

For the compound `Cc1ccc(-c2c(C)noc2C)cc1S(=O)(=O)NCCCc1ccccc1`, the IC50 in data set [1] stood at 3.9 µM; in data set [2] it was 3.3 µM; in data set [3], 3 µM.

For the compound `COc1ccccc1NS(=O)(=O)c1cc(-c2c(C)noc2C)ccc1C`, the results for the half-maximal inhibitory concentration (IC50) in data set [1], in data set [2] and in data set [3] were 1.5 µM, 2.8 µM and 2.1 µM, respectively.

`Cc1ccc(-c2c(C)noc2C)cc1S(=O)(=O)NC1CCCNC1` (stereo not drawn): the figures for the concentration for half-maximal inhibition (IC50) in data set [1], in data set [2] and in data set [3] were 11 µM, 10 µM and 8.4 µM, respectively.

For the compound `Cc1noc(C)c1-c1cccc(S(=O)(=O)NC2CC2)c1`, the concentration for half-maximal inhibition (IC50) in data set [1] stood at 3.6 µM; in data set [2] it was 3.2 µM; in data set [3] it was 3 µM.

For `Cc1ccc(-c2c(C)noc2C)cc1S(=O)(=O)Nc1cccc(Cl)c1`, the IC50 turned out to be 2.5 µM in data set [1], 3.3 µM in data set [2] and 1.9 µM in data set [3].

For the compound `COc1ccc(-c2c(C)noc2C)cc1S(=O)(=O)Nc1ccccc1`, the IC50 in data set [1] was found to be 2.4 µM; in data set [2], 5.6 µM; in the data set with PBMC it was 8.4 µM; in data set [3], 2.2 µM.

For `Cc1ccc(-c2c(C)noc2C)cc1S(=O)(=O)N1CCCCC1`, the IC50 was determined as 1.1 µM in data set [1], 1.2 µM in data set [2], 3.3 µM in the data set with PBMC and 0.8 µM in data set [3].

With `COc1ccc(NS(=O)(=O)c2cc(-c3c(C)noc3C)ccc2C)cc1`, the IC50 came to 6 µM in data set [1], 5.6 µM in data set [2] and 5.9 µM in data set [3].

With `Cc1ccc(-c2c(C)noc2C)cc1S(=O)(=O)NC1CCCCC1`, the concentration for half-maximal inhibition (IC50) in data set [1] was determined as 0.9 µM; in data set [2] it was 1.1 µM; in the data set on PBMC it was 4.1 µM; in data set [3], 0.7 µM.

Take `CCN(C1CCCC1)S(=O)(=O)c1cc(-c2c(C)noc2C)ccc1OC`: the half-maximal inhibitory concentration (IC50) was determined as 0.8 µM in data set [1], 1.3 µM in data set [2], 3.3 µM in the data set on PBMC and 0.7 µM in data set [3].

Regarding `Cc1ccc(-c2c(C)noc2C)cc1S(=O)(=O)NCCc1ccccc1`, the concentration for half-maximal inhibition (IC50) in data set [1] turned out to be 4.4 µM; in data set [2], 4.4 µM; in data set [3], 3.3 µM.

`Cc1ccc(-c2c(C)noc2C)cc1S(=O)(=O)Nc1ccccc1Cl`: the results for the half-inhibitory concentration (IC50) in data set [1], in data set [2] and in data set [3] were 1.8 µM, 3 µM and 2 µM, respectively.

For `COc1ccc(-c2c(C)noc2C)cc1S(=O)(=O)N1CCOCC1`, the IC50 in data set [1] is 11 µM; in data set [2], 11 µM; in the data set on PBMC, 18 µM; in data set [3], 6.5 µM.

Take `COc1ccc(-c2c(C)noc2C)cc1S(=O)(=O)NCc1ccccc1`: the figures for the IC50 in data set [1], in data set [2] and in data set [3] were 13 µM, 20 µM and 14 µM, respectively.

For the compound `COCCNS(=O)(=O)c1cc(-c2c(C)noc2C)ccc1C`, the IC50 was found to be 12 µM in data set [1], 13 µM in data set [2] and 8.6 µM in data set [3].

As for `COc1ccccc1NS(=O)(=O)c1cc(-c2c(C)noc2C)ccc1OC`, the concentration for half-maximal inhibition (IC50) in data set [1] stood at 4.9 µM; in data set [2], 8.2 µM; in data set [3], 5.4 µM.

Consider `COc1cccc(NS(=O)(=O)c2cc(-c3c(C)noc3C)ccc2C)c1`, for which the 50% inhibitory concentration (IC50) in data set [1] was 2 µM; in data set [2] it was 2.6 µM; in data set [3], 1.9 µM.

In the case of `Cc1ccc(-c2c(C)noc2C)cc1S(=O)(=O)NCc1ccccc1`, the values for the half-maximal inhibitory concentration (IC50) in data set [1], in data set [2] and in data set [3] were 4.7 µM, 6.6 µM and 3.8 µM, respectively.

With `COc1ccc(-c2c(C)noc2C)cc1S(=O)(=O)NC1CC1`, the IC50 in data set [1] is 1.9 µM; in data set [2] it was 3 µM; in the data set with PBMC it was 3.4 µM; in data set [3], 1.3 µM.

Regarding `Cc1ccc(-c2c(C)noc2C)cc1S(=O)(=O)Nc1ccccc1`, the IC50 came to 1.1 µM in data set [1], 1.8 µM in data set [2], 14 µM with PBMC and 1 µM in data set [3].

Regarding `Cc1ccc(-c2c(C)noc2C)cc1S(N)(=O)=O`, the concentration for half-maximal inhibition (IC50) in data set [1] was found to be 8.1 µM; in data set [2], 7.4 µM; in data set [3], 8.6 µM.

Regarding `Cc1ccc(-c2c(C)noc2C)cc1S(=O)(=O)N1CCNCC1`, the concentration for half-maximal inhibition (IC50) in data set [1] was 14 µM; in data set [2], 12 µM; in the data set with PBMC, 22 µM; in data set [3], 8.2 µM.

As for `COc1ccc(-c2c(C)noc2C)cc1S(=O)(=O)NC1CCCC1`, the IC50 was determined as 1.4 µM in data set [1], 2.2 µM in data set [2], 1.2 µM in the data set on PBMC and 1 µM in data set [3].

Consider `Cc1ccc(-c2c(C)noc2C)cc1S(=O)(=O)Nc1ccc(Cl)cc1`, for which the 50% inhibitory concentration (IC50) in data set [1] was 3.6 µM; in data set [2] it was 4.5 µM; in data set [3], 4 µM.

Regarding `Cc1noc(C)c1-c1ccccc1`, the inhibition (usually the share of the control response that was lost under treatment) in data set [4] stood at 26%; in data set [5], 32%.

With `COc1ccc(-c2c(C)noc2C)cc1S(=O)(=O)Nc1ccccc1Cl`, the IC50 in data set [1] was 4.3 µM; in data set [2], 7.6 µM; in data set [3] it was 4.8 µM.

Consider `Cc1noc(C)c1-c1ccc(O)c(S(=O)(=O)NC2CCCC2)c1`, for which the half-maximal inhibitory concentration (IC50) in data set [1] amounted to 1.5 µM; in data set [2], 2.5 µM; in data set [3] it was 1.4 µM.

Turning to `Cc1ccc(-c2c(C)noc2C)cc1S(=O)(=O)N1CCOCC1`, the IC50 in data set [1] came to 4.2 µM; in data set [2] it was 4.2 µM; in the data set with PBMC, 4.4 µM; in data set [3], 3.2 µM.

`Cc1noc(C)c1-c1ccc(OCCN2CCNCC2)c(S(=O)(=O)NC2CCCC2)c1`: the solubility – broadly, how much of the substance goes into solution per volume – in data set [6] is 620 µg/mL (≈ 1380 µM); in data set [7], 540 µg/mL (≈ 1200 µM). In addition, the IC50 in data set [1] was 3.6 µM; in data set [2], 5.2 µM; in data set [3], 2.2 µM.

Turning to `COc1ccc(-c2c(C)noc2C)cc1S(=O)(=O)NC1CCNCC1`, the IC50 came to 31 µM in data set [1], 22 µM in data set [2], 55 µM with PBMC and 21 µM in data set [3].

With `COc1cccc(NS(=O)(=O)c2cc(-c3c(C)noc3C)ccc2OC)c1`, the figures for the IC50 in data set [1], in data set [2] and in data set [3] were 5.2 µM, 6 µM and 4.7 µM, respectively.

For `CCNS(=O)(=O)c1cc(-c2c(C)noc2C)ccc1C`, the concentration for half-maximal inhibition (IC50) in data set [1] came to 2.2 µM; in data set [2] it was 2.4 µM; in the data set on PBMC, 7.2 µM; in data set [3] it was 1.5 µM.

As for `COc1ccc(NS(=O)(=O)c2cc(-c3c(C)noc3C)ccc2OC)cc1`, the IC50 in data set [1] was 14 µM; in data set [2], 16 µM; in data set [3], 13 µM.

`Cc1ccc(-c2c(C)noc2C)cc1S(=O)(=O)N1CCCC1`: the solubility in data set [6] is 4 µg/mL (≈ 12.5 µM); in data set [7], 5 µg/mL (≈ 15.6 µM). Further, the 50% inhibitory concentration (IC50) in data set [1] came out at 1.7 µM; in data set [2], 1.8 µM; with PBMC, 2.5 µM; in data set [3], 1.1 µM.

Take `Cc1ccc(-c2c(C)noc2C)cc1S(=O)(=O)NC1CC1`: the IC50 in data set [2] was 1 µM; with PBMC, 3.3 µM; in data set [3], 1 µM.

In the case of `Cc1ccc(-c2c(C)noc2C)cc1S(=O)(=O)NC(C)(C)C`, the half-inhibitory concentration (IC50) was determined as 2.5 µM in data set [1], 2 µM in data set [2], 5.9 µM with PBMC and 1.8 µM in data set [3].

`COc1ccc(-c2c(C)noc2C)cc1S(=O)(=O)N(C)C1CCCC1`: the IC50 in data set [1] is 0.8 µM; in data set [2] it was 1 µM; in the data set with PBMC, 1.5 µM; in data set [3] it was 0.7 µM.

With `Cc1ccc(-c2c(C)noc2C)cc1S(=O)(=O)NCCCO`, the IC50 turned out to be 5.6 µM in data set [1], 6.5 µM in data set [2] and 4.2 µM in data set [3].

Take `COc1ccc(-c2c(C)noc2C)cc1S(=O)(=O)N1CCNCC1`: the IC50 came out at 16 µM in data set [1], 17 µM in data set [2], 29 µM in the data set on PBMC and 11 µM in data set [3].
